Molecules are shown by their SMILES. Like-named read-outs stand apart in the source and are kept apart here. Marks after values point to notes of the source that are not given here.

Results on 15 molecules are retold here after PMC4171190 (Fitoterapia, 2014).

One test has as its target alpha7 nAChR (Rattus norvegicus, UniProt Q05941). Description: [3H]-MLA displacement from rat hippocampal membranes. In kind it is binding.
Test [1] relates to LPS stimulated BV2 microglia. The test is described as follows: Inhibition of TNF-alpha release from LPS stimulated BV2 microglia. In kind it is cell-based, murine. To be noted: flavonoid alone; 10μg/ml LPS 24h. In short, it runs like this:
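Murine BV2 cells seeded at 5×10^5 cells/well in 24-well plates, adhered overnight, then given 1h serum-free pretreatment with test compound (±10μM MLA or 1μM nicotine) before 10μg/ml LPS for 24h. Supernatants frozen, then assayed by mouse TNF-alpha ELISA. Release expressed as % of LPS alone, normalised to resazurin viability when groups differed. Sigmoidal fits, fixed vs variable slope compared by F-test.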

Test [2] deals with LPS stimulated BV2 microglia. The test is described as follows: Inhibition of NO release from LPS stimulated BV2 microglia. In kind it is cell-based, murine. In short, it runs like this: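 BV2 murine microglia (DMEM/F-12, 10% FBS, 37°C, 5% CO2) trypsinised, seeded 5×10^5 cells/well in 24-well plates, adhered overnight. Pretreated 1h serum-free with test compound (±10μM MLA or 1μM nicotine), then 10μg/ml LPS for 24h. Supernatant nitrite read immediately by Griess, A550, against NaNO2 standard. Expressed as % of LPS alone; sigmoidal fits, fixed vs variable slope compared by F-test.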

Test [3] concerns the target nicotinic binding sites on BV2 membranes. Description: [3H]-epibatidine saturation binding on BV2 membranes. Also noted: species or system murine. To be noted: read-out: Kd, saturation binding; BV2 microglia membranes.
[4] abbreviates: IC50 [3H]-MLA displacement, rat hippocampal membranes, 2nM [3H]-MLA.
[5] abbreviates: pIC50 [3H]-MLA displacement, rat hippocampal membranes, 2nM [3H]-MLA.

Chain of alpha7 nAChR (Q05941 23-502): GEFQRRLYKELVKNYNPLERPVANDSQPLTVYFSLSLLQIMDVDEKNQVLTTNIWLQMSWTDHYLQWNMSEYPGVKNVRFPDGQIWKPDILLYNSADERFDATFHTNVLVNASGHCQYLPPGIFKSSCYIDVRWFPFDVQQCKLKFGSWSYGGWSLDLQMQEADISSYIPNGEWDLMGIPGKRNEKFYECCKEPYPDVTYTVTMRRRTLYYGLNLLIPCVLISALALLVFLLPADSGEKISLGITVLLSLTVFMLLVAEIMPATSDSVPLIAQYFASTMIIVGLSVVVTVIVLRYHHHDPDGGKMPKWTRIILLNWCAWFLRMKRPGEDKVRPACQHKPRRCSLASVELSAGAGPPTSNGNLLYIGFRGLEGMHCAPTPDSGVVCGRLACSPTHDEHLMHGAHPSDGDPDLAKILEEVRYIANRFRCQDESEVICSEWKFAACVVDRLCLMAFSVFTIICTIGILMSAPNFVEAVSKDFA

For `O=c1c(O[C@@H]2O[C@H](CO)[C@@H](O)[C@H](O)[C@H]2O)c(-c2ccc(O)cc2)oc2cc(O)cc(O)c12` [Astragalin], at alpha7 nAChR (setting [4]), the IC50 stood at 496 µM.
The molecule `O=c1cc(-c2ccccc2)oc2cc(O)c(O)c(O)c12` [Baicalein] showed an IC50 on alpha7 nAChR (setting [4]) of 66.1 µM.
On to `O=c1c(-c2ccc(O)cc2)coc2cc(O[C@@H]3O[C@H](CO)[C@@H](O)[C@H](O)[C@H]3O)ccc12` [Daidzin], for which the half-inhibitory concentration (IC50) on alpha7 nAChR (setting [4]) was found to be 120 µM.
Regarding `O=c1c(O[C@@H]2O[C@H](CO)[C@@H](O)[C@H](O)[C@H]2O)c(-c2ccc(O)c(O)c2)oc2cc(O)cc(O)c12` [Isoquercitrin], the IC50 at alpha7 nAChR (setting [5]) was 21.5 µM.
As to `COc1cc(-c2oc3cc(O)cc(O)c3c(=O)c2O)ccc1O` [Isorhamnetin], the IC50 was 46.5 µM at alpha7 nAChR (setting [4]) and 46.6 µM on alpha7 nAChR (setting [5]).
For `COc1cc(-c2[o+]c3cc(O)cc(O)c3cc2O)cc(OC)c1O` [Malvidin], the IC50 on alpha7 nAChR worked out at 90 µM.
For `COc1cc(-c2[o+]c3cc(O)cc(O)c3cc2O[C@@H]2O[C@H](CO)[C@@H](O)[C@H](O)[C@H]2O)cc(O)c1O` [Petunidin-3-glucoside], the “pIC50 [3H]-MLA displacement” value at alpha7 nAChR (rat hippocampal membranes, 2nM [3H]-MLA) was 2.464 ± 0.95. Also, the IC50 at alpha7 nAChR (read-out: IC50 [3H]-MLA displacement, rat hippocampal membranes, 2nM [3H]-MLA) was 3430 µM.
`O=c1c(O)c(-c2ccc(O)c(O)c2)oc2cc(O)c(O)c(O)c12` [Quercetagetin]: the IC50 at alpha7 nAChR was 14.3 µM.
On to `O=c1c(O)c(-c2ccc(O)c(O)c2)oc2cc(O)cc(O)c12` [Quercetin], for which the IC50 at alpha7 nAChR (setting [4]) was 11.4 µM; at alpha7 nAChR (setting [5]) it was 11.5 µM.
Consider `COc1cc(O)c2c(=O)c(O)c(-c3ccc(O)c(O)c3)oc2c1` [Rhamnetin], for which the IC50 on alpha7 nAChR (setting [5]) was 1.11 µM. Moreover, in test [1], the “Hill slope, inhibition of TNF-alpha release” value is given as -3.5 ± 4.1.
Turning to `COc1cc(O)c2c(c1)O[C@H](c1ccc(O)cc1)CC2=O` [Sakuranetin], in test [2] (addition of MLA, LPS stimulated BV2), the “effect of added MLA on anti-inflammatory properties (NO and TNF-alpha release)” value is “no effect”. Besides, in test [2] (flavonoid alone, 10μg/ml LPS 24h), the “Hill slope, inhibition of NO release” value is reported as -1.0 ^**. In test [1], the “Hill slope, inhibition of TNF-alpha release” value was -1.0 ^**.
Turning to `O=c1c(O)c(-c2ccc(O[C@@H]3O[C@H](CO)[C@@H](O)[C@H](O)[C@H]3O)c(O)c2)oc2cc(O)cc(O)c12` [Spiraeoside], the IC50 on alpha7 nAChR (setting [4]) was 8.35 µM.
In turn, `COc1ccc(-c2oc3cc(O)cc(O)c3c(=O)c2O)cc1O` [Tamarixetin] returned an IC50 at alpha7 nAChR (setting [4]) of 238 µM.
For `Clc1ccc(C2CC3CCC2N3)cn1` (centres unmarked) [[^3H]-epibatidine], in test [3], the Kd is 6.5 nM.
Take `CN1CCC[C@H]1c1cccnc1` [nicotine, (-)-nicotine]: the “effect alone on LPS induced release of inflammatory mediators” value in test [2] (1μM, alone) is reported as “no effect alone”. The “effect of mecamylamine on inhibition of NO release” value in test [2] (10μM mecamylamine) is given as “blocked”. For the same molecule, in test [2] (1h pretreatment, 10μg/ml LPS 24h), the “maximal inhibition of LPS elicited release of NO” value is given as approximately 20%.
